Measurements published in ChEMBL document CHEMBL4033620, “Design, synthesis and biological evaluation of quinoline derivatives as HDAC class I inhibitors” (Eur J Med Chem, 2017).

Key:
[1] = target: Histone deacetylase (HDAC1 and HDAC2) (Homo sapiens, UniProt Q13547+Q92769); test: Inhibition of HDAC1/2 in human HeLa cell nuclear extract using COLOR DE LYS as substrate pretreated for 5 mins followed by substrate addition measured after 30 mins by UV-absorption method; type: cell-based
[2] = tested on: K562; test: Induction of apoptosis in human K562 cells assessed as necrotic cells at 2 uM after 24 hrs by Annexin V-FITC/propidium iodide staining-based flow cytometry (reference value: 0.035%); type: functional
[3] = tested on: K562; test: Induction of apoptosis in human K562 cells assessed as late apoptotic cells at 2 uM after 24 hrs by Annexin V-FITC/propidium iodide staining-based flow cytometry (reference value: 2.83%); type: functional
[4] = tested on: K562; test: Induction of apoptosis in human K562 cells assessed as early apoptotic cells at 2 uM after 24 hrs by Annexin V-FITC/propidium iodide staining-based flow cytometry (reference value: 4.78%); type: functional
[5] = tested on: K562; test: Induction of apoptosis in human K562 cells assessed as viable cells at 2 uM after 24 hrs by Annexin V-FITC/propidium iodide staining-based flow cytometry (reference value: 92.4%); type: functional
[6] = tested on: K562; test: Induction of apoptosis in human K562 cells assessed as necrotic cells at 1 uM after 24 hrs by Annexin V-FITC/propidium iodide staining-based flow cytometry (reference value: 0.035%); type: functional
[7] = tested on: K562; test: Induction of apoptosis in human K562 cells assessed as late apoptotic cells at 1 uM after 24 hrs by Annexin V-FITC/propidium iodide staining-based flow cytometry (reference value: 2.83%); type: functional
[8] = tested on: K562; test: Induction of apoptosis in human K562 cells assessed as early apoptotic cells at 1 uM after 24 hrs by Annexin V-FITC/propidium iodide staining-based flow cytometry (reference value: 4.78%); type: functional
[9] = tested on: K562; test: Induction of apoptosis in human K562 cells assessed as viable cells at 1 uM after 24 hrs by Annexin V-FITC/propidium iodide staining-based flow cytometry (reference value: 92.4%); type: functional
[10] = tested on: PC-3; test: Antiproliferative activity against human PC3 cells after 48 hrs by MTT assay; type: functional, cell-based; conditions: PC-3, 48 h
In short: (§1)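 Cells grown in RPMI1640 with 10% FBS at 37°C, 5% CO2. Seeded at 4000–5000 cells/well for 8 h, then exposed to a range of compound concentrations for 48 h. 0.5% MTT solution added for 4 h, formazan dissolved in DMSO, absorbance read at 570 nm. IC50 derived from inhibition ratios, given as mean ± standard deviation of two or three separate determinations.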

[11] = tested on: K562; test: Induction of apoptosis in human K562 cells after 24 hrs by Annexin V-FITC/propidium iodide staining-based flow cytometric method; type: functional, cell-based
[12] = tested on: MOLT-4; test: Antiproliferative activity against human MOLT4 cells after 48 hrs by MTT assay; type: functional, cell-based; conditions: MOLT-4, 48 h
[13] = tested on: HEL; test: Antiproliferative activity against human HEL cells after 48 hrs by MTT assay; type: functional, cell-based
[14] = tested on: K562; test: Antiproliferative activity against human K562 cells after 48 hrs by MTT assay; type: functional, cell-based; conditions: K562, 48 h
[15] = tested on: HeLa; test: Antiproliferative activity against human HeLa cells after 48 hrs by MTT assay; type: functional, cell-based; in short: as §1
[16] = target: Histone deacetylase 1 (Homo sapiens, UniProt Q13547); test: Inhibition of HDAC1 (unknown origin) using substrate after 30 mins by fluorometric analysis
Histone deacetylase 1, sequence (Q13547 whole entry): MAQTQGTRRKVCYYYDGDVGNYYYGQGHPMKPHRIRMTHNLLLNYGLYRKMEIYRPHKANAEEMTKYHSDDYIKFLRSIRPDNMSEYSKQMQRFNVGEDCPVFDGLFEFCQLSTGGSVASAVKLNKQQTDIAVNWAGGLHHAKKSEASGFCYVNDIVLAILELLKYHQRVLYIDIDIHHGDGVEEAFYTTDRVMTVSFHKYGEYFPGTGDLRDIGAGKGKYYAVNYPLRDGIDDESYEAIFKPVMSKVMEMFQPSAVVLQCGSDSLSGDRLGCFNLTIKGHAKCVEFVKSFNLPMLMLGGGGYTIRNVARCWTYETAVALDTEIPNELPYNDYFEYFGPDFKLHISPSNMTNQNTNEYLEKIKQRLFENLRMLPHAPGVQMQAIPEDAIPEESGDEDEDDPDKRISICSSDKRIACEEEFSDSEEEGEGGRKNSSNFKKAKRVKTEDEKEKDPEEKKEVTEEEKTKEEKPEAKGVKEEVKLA

[17] = target: T1, Protein deacetylase HDAC6 (Homo sapiens, UniProt Q9UBN7); test: Inhibition of HDAC6 (unknown origin) using substrate after 30 mins by fluorometric analysis
T1 sequence (Q9UBN7 whole entry): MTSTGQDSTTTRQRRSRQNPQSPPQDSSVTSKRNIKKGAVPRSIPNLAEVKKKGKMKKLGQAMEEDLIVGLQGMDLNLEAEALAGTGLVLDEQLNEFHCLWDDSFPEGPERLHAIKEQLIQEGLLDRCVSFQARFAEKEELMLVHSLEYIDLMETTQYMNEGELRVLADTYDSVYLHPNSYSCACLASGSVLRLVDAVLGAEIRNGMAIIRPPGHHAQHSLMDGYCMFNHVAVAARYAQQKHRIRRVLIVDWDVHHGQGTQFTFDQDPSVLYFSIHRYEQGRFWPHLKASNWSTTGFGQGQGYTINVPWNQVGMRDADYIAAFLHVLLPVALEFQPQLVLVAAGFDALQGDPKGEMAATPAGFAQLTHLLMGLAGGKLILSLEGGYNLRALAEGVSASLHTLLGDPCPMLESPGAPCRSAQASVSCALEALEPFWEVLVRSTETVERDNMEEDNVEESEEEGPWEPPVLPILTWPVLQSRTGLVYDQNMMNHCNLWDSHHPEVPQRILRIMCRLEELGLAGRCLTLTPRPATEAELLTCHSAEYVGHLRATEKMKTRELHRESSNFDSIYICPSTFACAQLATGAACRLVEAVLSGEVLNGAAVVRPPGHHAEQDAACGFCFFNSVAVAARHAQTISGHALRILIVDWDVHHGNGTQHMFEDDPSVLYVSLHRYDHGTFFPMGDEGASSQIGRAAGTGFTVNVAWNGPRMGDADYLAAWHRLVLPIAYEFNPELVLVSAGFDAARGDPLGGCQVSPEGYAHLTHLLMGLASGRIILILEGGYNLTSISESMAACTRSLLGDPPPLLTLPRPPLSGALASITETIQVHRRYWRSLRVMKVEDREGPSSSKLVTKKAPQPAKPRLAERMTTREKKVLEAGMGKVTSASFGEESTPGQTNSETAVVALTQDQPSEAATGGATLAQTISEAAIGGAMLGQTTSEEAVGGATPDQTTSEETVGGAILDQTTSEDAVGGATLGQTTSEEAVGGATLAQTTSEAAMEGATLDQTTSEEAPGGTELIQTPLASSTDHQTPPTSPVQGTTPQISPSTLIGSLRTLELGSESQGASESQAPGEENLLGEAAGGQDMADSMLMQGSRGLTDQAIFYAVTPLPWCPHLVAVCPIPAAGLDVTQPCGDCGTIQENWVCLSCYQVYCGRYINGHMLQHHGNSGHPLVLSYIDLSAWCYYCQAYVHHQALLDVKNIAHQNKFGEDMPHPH

[18] = target: T2, Histone deacetylase 8 (Homo sapiens, UniProt Q9BY41); test: Inhibition of HDAC8 (unknown origin) using substrate after 30 mins by fluorometric analysis
T2 sequence (Q9BY41 whole entry): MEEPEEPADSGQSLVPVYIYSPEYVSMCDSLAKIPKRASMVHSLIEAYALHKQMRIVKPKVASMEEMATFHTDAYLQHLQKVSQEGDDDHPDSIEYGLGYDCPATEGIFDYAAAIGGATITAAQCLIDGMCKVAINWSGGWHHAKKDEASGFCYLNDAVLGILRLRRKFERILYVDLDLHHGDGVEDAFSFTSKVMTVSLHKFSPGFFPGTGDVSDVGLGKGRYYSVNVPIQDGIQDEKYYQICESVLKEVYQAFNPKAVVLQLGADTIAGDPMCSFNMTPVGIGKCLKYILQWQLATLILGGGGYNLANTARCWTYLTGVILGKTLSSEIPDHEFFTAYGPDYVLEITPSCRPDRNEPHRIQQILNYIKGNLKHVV

[19] = Inhibition of Class 1 histone deacetylase in human K562 cells using Boc-Lys (acetyl)-AMC as substrate preincubated with compound for 3 hrs followed by substrate addition measured after 3 hrs by fluorometric analysis; type: cell-based
[20] = Inhibition of Class 2a histone deacetylase in human K562 cells using Boc-Lys-(epsilon-trifluoromethylacetyl)-AMC as substrate preincubated with compound for 3 hrs followed by substrate addition measured after 3 hrs by fluorometric analysis; type: cell-based
[21] = tested on: K562; test: Potency index, ratio of vorinostat IC50 to compound IC50 for human K562 cells; type: functional
In short: (§2)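 Cells were grown in RPMI1640 with 10% FBS at 37°C and 5% CO2, seeded at 4000–5000 cells/well for 8 h, then exposed to a compound concentration series for 48 h. MTT (0.5%) was added for 4 h and formazan dissolved in DMSO. A570 was read and IC50 derived from inhibition ratios.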

[22] = tested on: PC-3; test: Potency index, ratio of vorinostat IC50 to compound IC50 for human PC3 cells; type: functional; in short: as §2
[23] = Homo sapiens, K562, 24 h, read-out: Activity

## O=C(/C=C/c1ccc(CC(=O)N(Cc2ccc3cc(Br)ccc3n2)c2ccccc2)cc1)NO
[1]
  IC50: > 1000 nM

## O=C(CCCCCCC(=O)Nc1ccccc1)NO [VORINOSTAT]
[2]
  Activity: 0.05%
[3]
  Activity: 4.04%
[4]
  Activity: 6.97%
[5]
  Activity: 88.9%
[6]
  Activity: 0.06%
[7]
  Activity: 2.99%
[8]
  Activity: 6.1%
[9]
  Activity: 90.8%
[10]
  IC50: 13900 nM
[11]
  Activity: Dose-dependent effect

## COc1ccc2nc(CN(C(=O)Cc3ccc(/C=C/C(=O)NO)cc3)c3ccccc3)ccc2c1
[1]
  IC50: 560 nM

## O=C(/C=C/c1ccc(CN(Cc2ccccc2)Cc2ccc3cc(Cl)ccc3n2)cc1)NO
[1]
  IC50: > 1000 nM

## O=C(/C=C/c1ccc(CN(Cc2ccccc2)Cc2ccc3ccccc3n2)cc1)NO
[1]
  IC50: > 1000 nM

## O=C(NO)c1ccc(CN(Cc2ccccc2)Cc2ccc3ccccc3n2)cc1
[1]
  IC50: 836 nM

## O=C(NO)c1ccc(CNCc2ccc3ccccc3n2)cc1
[1]
  IC50: > 1000 nM

## COc1ccc(N(Cc2ccc3cccc(Cl)c3n2)C(=O)c2ccc(/C=C/C(=O)NO)cc2)cc1
[1]
  IC50: > 1000 nM

## O=C(NO)c1ccc(CNCc2ccc3cccc(Cl)c3n2)cc1
[1]
  IC50: > 1000 nM

## O=C(/C=C/c1ccc(CN(Cc2ccccc2)Cc2ccc3cc(Br)ccc3n2)cc1)NO
[1]
  IC50: > 1000 nM

## O=C(/C=C/c1cccc(CNCc2ccc3cc(Br)ccc3n2)c1)NO
[1]
  IC50: 559 nM

## COc1ccc2nc(CNCc3ccc(/C=C/C(=O)NO)cc3)ccc2c1
[1]
  IC50: 236 nM
[12]
  IC50: 230 nM
[13]
  IC50: 130 nM
[14]
  IC50: 690 nM
[10]
  IC50: 3700 nM
[15]
  IC50: 2680 nM

## O=C(/C=C/c1ccc(C(=O)N(Cc2ccc3cc(Br)ccc3n2)c2ccccc2)cc1)NO
[1]
  IC50: > 1000 nM

## COc1ccc2nc(CNCc3ccc(C(=O)NO)cc3)ccc2c1
[1]
  IC50: > 1000 nM

## COc1ccc(N(Cc2ccc3ccccc3n2)C(=O)c2ccc(/C=C/C(=O)NO)cc2)cc1
[1]
  IC50: 744 nM

## O=C(/C=C/c1ccc(C(=O)N(Cc2ccc3ccccc3n2)c2ccc(Br)cc2)cc1)NO
[1]
  IC50: > 1000 nM

## O=C(/C=C/c1ccc(CNCc2ccc3cc(Br)ccc3n2)cc1)NO
[1]
  IC50: 375 nM

## CCCCCCN(Cc1ccc(/C=C/C(=O)NO)cc1)Cc1ccc2cc(Br)ccc2n1
[1]
  IC50: > 1000 nM

## O=C(/C=C/c1cccc(CN(Cc2ccccc2)Cc2ccc3cc(Br)ccc3n2)c1)NO
[1]
  IC50: > 1000 nM

## CCCCCCN(Cc1cccc(/C=C/C(=O)NO)c1)Cc1ccc2cc(Br)ccc2n1
[1]
  IC50: > 1000 nM

## O=C(NO)c1ccc(CNCc2ccc3cc(Br)ccc3n2)cc1
[1]
  IC50: > 1000 nM

## O=C(/C=C/c1ccc(C(=O)N(Cc2ccc3ccccc3n2)c2ccccc2)cc1)NO
[1]
  IC50: > 1000 nM

## O=C(/C=C/c1ccc(CC(=O)N(Cc2ccc3ccccc3n2)c2ccccc2)cc1)NO
[1]
  IC50: 720 nM

## COc1cccc2ccc(CN(C(=O)c3ccc(/C=C/C(=O)NO)cc3)c3ccccc3)nc12
[1]
  IC50: 724 nM

## O=C(/C=C/c1ccc(CNCc2ccc3ccccc3n2)cc1)NO
[2]
  Activity: 0.072%
[3]
  Activity: 2.16%
[4]
  Activity: 58.2%
[5]; [23]
  viability at 2 µM: 39.6%
[6]
  Activity: 0.121%
[7]
  Activity: 1.95%
[8]
  Activity: 34.5%
[9]; [23]
  viability at 1 µM: 63.4%
[1]
  IC50: 138 nM
[16]
  IC50: 72.5 nM
[17]
  IC50: 49.5 nM
[18]
  IC50: 442 nM
[12]
  IC50: 240 nM
[13]
  IC50: 150 nM
[14]
  IC50: 510 nM
[10]
  IC50: 3080 nM
[15]
  IC50: 2200 nM
[19]
  IC50: 108 nM
[20]
  IC50: 5210 nM
[11]
  Activity: Dose-dependent effect
[21]
  Ratio IC50: 3 - 5
[22]
  Ratio IC50: 3 - 5

## O=C(/C=C/c1ccc(CNCc2ccc3cc(Cl)ccc3n2)cc1)NO
[1]
  IC50: 305 nM
[12]
  IC50: 250 nM
[13]
  IC50: 220 nM
[14]
  IC50: 720 nM
[10]
  IC50: 4350 nM
[15]
  IC50: 3030 nM

## COc1ccc2nc(CN(Cc3ccccc3)Cc3ccc(/C=C/C(=O)NO)cc3)ccc2c1
[1]
  IC50: > 1000 nM

## COc1cccc2ccc(CNCc3ccc(/C=C/C(=O)NO)cc3)nc12
[1]
  IC50: 206 nM
[12]
  IC50: 190 nM
[13]
  IC50: 220 nM
[14]
  IC50: 750 nM
[10]
  IC50: 4600 nM
[15]
  IC50: 3330 nM
